{
  "source": "ChEMBL document CHEMBL4152207",
  "about": "“Discovery of potent and selective BRD4 inhibitors capable of blocking TLR3-induced acute airway inflammation” (Eur J Med Chem, 2018)",
  "key": {"[1]": {"target": "Inhibitor of nuclear factor kappa-B kinase subunit alpha (Homo sapiens) (UniProt O15111)", "experiment": "Inhibition of human recombinant IKKalpha using Ulight-IkappaB-alpha as substrate after 30 mins relative to control", "parameters": "scale not given: the % may be the effect or the level left"}, "Rattus norvegicus": {"species": "Rattus norvegicus", "experiment": "Displacement of [125I]alpha-dendrotoxin from rat Voltage-gated potassium channel at 10 uM after 60 mins by scintillation counting analysis relative to control", "outline": "(§1)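 Run within a commercial off-target panel of receptors and enzymes, with compound tested at a single concentration of 10 μM.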"}, "[2]": {"target": "Neuronal acetylcholine receptor; alpha4/beta2 (Homo sapiens) (UniProt P17787+P43681)", "experiment": "Binding affinity to neuronal alpha4beta2 (unknown origin) at 10 uM by antgonist radioligand assay relative to control", "assay_type": "protein-complex assay"}, "Mus musculus [3]": {"system": "Mus musculus", "experiment": "Anti-inflammatory activity in poly(I:C)-induced airway inflammation C57BL/6 mouse model assessed as reduction in mKC expression in lung at 10 mg/kg, ip administered 1 day prior to poly(I:C) stimulation and redosed on day 2 followed by poly(I:C) stimulation", "assay_type": "functional, organism-based", "outline": "(§2)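 Male C57BL/6J mice, 12 weeks old, were given 10 mg/kg i.p. one day before stimulation. The next day they got a second dose, immediately followed by intranasal poly(I:C) (300 μg in 50 μL PBS) or PBS alone. Compound was taken up in DMSO and diluted in 10% hydroxypropyl β-cyclodextrin in PBS. Mice were euthanized one day later and lung tissue was collected for cytokine expression.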"}, "[4]": {"target": "Adenosine receptor A2a (Homo sapiens) (UniProt P29274)", "sequence (P29274 whole entry)": "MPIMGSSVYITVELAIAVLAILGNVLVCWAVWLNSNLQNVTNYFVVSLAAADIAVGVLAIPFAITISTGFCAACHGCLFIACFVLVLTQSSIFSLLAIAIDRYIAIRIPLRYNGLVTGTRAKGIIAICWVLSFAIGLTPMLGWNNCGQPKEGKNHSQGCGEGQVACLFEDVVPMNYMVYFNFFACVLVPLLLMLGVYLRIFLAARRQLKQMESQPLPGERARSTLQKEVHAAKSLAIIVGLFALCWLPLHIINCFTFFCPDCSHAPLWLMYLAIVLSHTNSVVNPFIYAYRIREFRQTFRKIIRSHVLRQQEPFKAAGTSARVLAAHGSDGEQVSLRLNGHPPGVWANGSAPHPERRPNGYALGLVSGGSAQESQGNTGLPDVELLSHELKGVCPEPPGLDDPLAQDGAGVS", "experiment": "Displacement of [3H]-CGS 21680 from human recombinant adenosine A2A receptor at 10 uM after 120 mins by scintillation counting analysis relative to control"}, "[5]": {"target": "Muscarinic acetylcholine receptor M3 (Homo sapiens) (UniProt P20309)", "sequence (P20309 whole entry, looked up)": "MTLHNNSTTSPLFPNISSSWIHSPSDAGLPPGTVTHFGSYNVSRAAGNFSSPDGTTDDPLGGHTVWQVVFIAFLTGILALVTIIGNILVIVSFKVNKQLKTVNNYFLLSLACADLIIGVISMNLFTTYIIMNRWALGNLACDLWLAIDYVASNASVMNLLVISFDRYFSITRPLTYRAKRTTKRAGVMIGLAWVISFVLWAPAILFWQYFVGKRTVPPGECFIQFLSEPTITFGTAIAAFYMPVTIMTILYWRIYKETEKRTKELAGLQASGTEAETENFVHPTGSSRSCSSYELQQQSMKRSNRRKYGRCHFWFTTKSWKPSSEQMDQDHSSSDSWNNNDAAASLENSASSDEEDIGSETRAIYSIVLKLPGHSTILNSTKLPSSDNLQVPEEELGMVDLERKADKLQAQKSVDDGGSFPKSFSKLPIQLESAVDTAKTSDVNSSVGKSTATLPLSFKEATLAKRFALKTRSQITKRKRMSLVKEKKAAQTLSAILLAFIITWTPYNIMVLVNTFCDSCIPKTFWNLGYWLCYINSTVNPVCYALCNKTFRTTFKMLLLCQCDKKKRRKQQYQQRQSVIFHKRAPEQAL", "experiment": "Displacement of [3H]4-DAMP from human recombinant M3 receptor at 10 uM after 60 mins by scintillation counting analysis relative to control"}, "Mus musculus [6]": {"system": "Mus musculus", "experiment": "Hepatotoxicity in mouse assessed as effect on ALKP level at 1 to 50 mg/kg, ip dosed daily for 1 month", "assay_type": "toxicity, organism-based", "conditions": "in vivo", "outline": "(§3)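 Groups of n = 5 mice were dosed daily at 1-50 mg/kg for one month. Liver function markers (albumin, globulin, ALK, ALT) were measured alongside body weight, blood counts and renal markers.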"}, "[7]": {"target": "Acetylcholinesterase (Homo sapiens) (UniProt P22303)", "sequence (P22303 whole entry)": "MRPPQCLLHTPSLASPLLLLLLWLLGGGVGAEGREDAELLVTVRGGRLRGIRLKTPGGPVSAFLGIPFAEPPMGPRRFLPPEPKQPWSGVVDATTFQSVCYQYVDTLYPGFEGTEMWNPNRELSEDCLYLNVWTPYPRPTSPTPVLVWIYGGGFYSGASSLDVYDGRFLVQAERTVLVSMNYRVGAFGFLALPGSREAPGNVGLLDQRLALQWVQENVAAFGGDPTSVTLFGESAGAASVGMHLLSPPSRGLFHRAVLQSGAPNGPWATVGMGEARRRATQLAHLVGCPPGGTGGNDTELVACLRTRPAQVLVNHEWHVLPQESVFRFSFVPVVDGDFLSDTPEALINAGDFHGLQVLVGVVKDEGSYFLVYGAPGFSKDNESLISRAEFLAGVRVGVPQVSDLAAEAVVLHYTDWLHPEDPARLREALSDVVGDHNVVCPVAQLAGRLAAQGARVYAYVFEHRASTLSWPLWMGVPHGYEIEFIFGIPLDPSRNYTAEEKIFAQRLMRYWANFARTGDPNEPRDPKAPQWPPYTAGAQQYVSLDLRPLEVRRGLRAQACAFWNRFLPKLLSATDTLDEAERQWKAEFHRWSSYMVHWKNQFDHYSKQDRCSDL", "experiment": "Inhibition of human recombinant ACHE using acetylthiocholine as substrate after 30 mins by spectrophotometric relative to control", "parameters": "scale not given: the % may be the effect or the level left", "outline": "as §1"}, "[8]": {"target": "MAO-A (amine oxidase [flavin-containing] A) (Rattus norvegicus, UniProt P21396)", "experiment": "Displacement of [3H]Ro 41-1049 from rat MAO-A at 10 uM after 120 mins by scintillation counting analysis relative to control", "conditions": "probe [3H]Ro 41-1049, read-out: Activity"}, "Mus musculus [9]": {"system": "Mus musculus", "experiment": "Hepatotoxicity in mouse assessed as effect on albumin level at 1 to 50 mg/kg, ip dosed daily for 1 month", "assay_type": "toxicity, organism-based", "conditions": "in vivo", "outline": "as §3"}, "Mus musculus [10]": {"system": "Mus musculus", "experiment": "Renal toxicity in mouse assessed as effect on BUN level at 1 to 50 mg/kg, ip dosed daily for 1 month", "assay_type": "organism-based", "conditions": "in vivo"}, "[11]": {"experiment": "Half life in rat at 10 mg/kg, iv", "assay_type": "ADME, organism-based", "conditions": "in vivo"}, "Mus musculus [12]": {"system": "Mus musculus", "experiment": "Renal toxicity in mouse assessed as effect on CRE level at 1 to 50 mg/kg, ip dosed daily for 1 month", "assay_type": "organism-based", "conditions": "in vivo"}, "[13]": {"target": "Cav1.2 (L-type calcium channel) (Rattus norvegicus, UniProt P22002)", "experiment": "Displacement of [3H]nitrendipine from rat Cav1.2 (L-type) at 10 uM after 90 mins by scintillation counting analysis relative to control", "conditions": "probe [3H]nitrendipine, read-out: Activity"}, "[14]": {"target": "cGMP-inhibited 3',5'-cyclic phosphodiesterase 3A (Homo sapiens) (UniProt Q14432)", "experiment": "Displacement of [3H]cAMP from human recombinant PDE3A at 10 uM after 20 mins by scintillation counting analysis relative to control"}, "hERG (KCNH2)": {"target": "hERG (KCNH2) (Homo sapiens, UniProt Q12809)", "sequence (Q12809 whole entry)": "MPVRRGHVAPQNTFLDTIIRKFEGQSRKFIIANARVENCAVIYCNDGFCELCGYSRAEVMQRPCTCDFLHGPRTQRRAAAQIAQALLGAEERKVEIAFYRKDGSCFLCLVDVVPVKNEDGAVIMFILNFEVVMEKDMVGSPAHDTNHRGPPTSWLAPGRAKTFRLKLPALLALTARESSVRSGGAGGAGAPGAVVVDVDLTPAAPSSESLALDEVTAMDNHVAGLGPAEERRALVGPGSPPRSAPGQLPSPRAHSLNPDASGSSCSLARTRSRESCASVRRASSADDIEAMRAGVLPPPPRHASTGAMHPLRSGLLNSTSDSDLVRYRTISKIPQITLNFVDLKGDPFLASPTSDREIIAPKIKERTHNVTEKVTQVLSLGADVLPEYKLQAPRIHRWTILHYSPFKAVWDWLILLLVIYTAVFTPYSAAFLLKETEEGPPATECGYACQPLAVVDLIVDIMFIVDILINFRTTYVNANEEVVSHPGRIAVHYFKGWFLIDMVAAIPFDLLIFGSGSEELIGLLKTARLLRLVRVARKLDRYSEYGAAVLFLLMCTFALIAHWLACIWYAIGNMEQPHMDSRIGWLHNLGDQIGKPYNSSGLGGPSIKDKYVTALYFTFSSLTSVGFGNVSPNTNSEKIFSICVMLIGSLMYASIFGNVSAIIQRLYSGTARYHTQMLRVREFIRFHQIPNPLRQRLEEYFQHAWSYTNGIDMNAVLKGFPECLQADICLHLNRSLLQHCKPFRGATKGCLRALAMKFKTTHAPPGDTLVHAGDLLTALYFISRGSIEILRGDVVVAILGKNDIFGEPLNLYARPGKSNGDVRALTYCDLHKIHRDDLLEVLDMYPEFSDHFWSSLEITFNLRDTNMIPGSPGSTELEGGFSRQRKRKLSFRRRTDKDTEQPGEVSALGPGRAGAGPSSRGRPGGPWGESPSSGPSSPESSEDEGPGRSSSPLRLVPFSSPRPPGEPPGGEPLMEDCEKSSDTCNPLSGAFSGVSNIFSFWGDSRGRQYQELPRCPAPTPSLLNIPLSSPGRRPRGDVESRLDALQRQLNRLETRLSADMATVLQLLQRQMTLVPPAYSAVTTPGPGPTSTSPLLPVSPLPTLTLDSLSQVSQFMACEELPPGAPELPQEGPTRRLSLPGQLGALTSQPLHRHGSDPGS", "experiment": "Displacement of [3H]Dofetilide from human ERG at 10 uM after 60 mins by scintillation counting analysis relative to control", "conditions": "probe [3H]Dofetilide, read-out: Activity"}, "[15]": {"target": "Histamine H2 receptor (Homo sapiens) (UniProt P25021)", "experiment": "Displacement of [125I]APT from human recombinant histamine H2 receptor at 10 uM after 120 mins by scintillation counting analysis relative to control"}, "[16]": {"experiment": "Total clearance in rat at 10 mg/kg, iv", "assay_type": "ADME, organism-based", "conditions": "in vivo"}, "[17]": {"target": "Inhibitor of nuclear factor kappa-B kinase subunit epsilon (Homo sapiens) (UniProt Q14164)", "experiment": "Inhibition of human recombinant IKKepsilon using Ulight-FLGFTYVAP as substrate after 90 mins relative to control", "parameters": "scale not given: the % may be the effect or the level left"}, "Mus musculus [18]": {"system": "Mus musculus", "experiment": "Hepatotoxicity in mouse at 1 to 50 mg/kg, ip dosed daily for 1 month by histological analysis", "assay_type": "toxicity, organism-based", "conditions": "in vivo"}, "[19]": {"experiment": "AUC (0 to t) in rat at 20 mg/kg, po", "assay_type": "ADME, organism-based", "conditions": "in vivo"}, "[20]": {"target": "5-hydroxytryptamine receptor 1B (Homo sapiens) (UniProt P28222)", "sequence (P28222 whole entry)": "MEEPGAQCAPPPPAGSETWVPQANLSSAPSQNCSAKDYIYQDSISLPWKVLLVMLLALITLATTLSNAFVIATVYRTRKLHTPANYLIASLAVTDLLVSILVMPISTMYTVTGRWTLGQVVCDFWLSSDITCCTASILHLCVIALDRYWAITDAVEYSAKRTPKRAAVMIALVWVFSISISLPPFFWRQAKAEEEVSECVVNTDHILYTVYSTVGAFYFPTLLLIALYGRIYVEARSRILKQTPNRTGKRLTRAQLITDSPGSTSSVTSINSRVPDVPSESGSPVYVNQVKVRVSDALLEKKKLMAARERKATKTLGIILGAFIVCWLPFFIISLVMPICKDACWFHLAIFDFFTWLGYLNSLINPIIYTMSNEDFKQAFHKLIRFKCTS", "experiment": "Displacement of [125I]-CYP from human 5-HT1B receptor at 10 uM after 120 mins by scintillation counting analysis relative to control"}, "Mus musculus [21]": {"system": "Mus musculus", "experiment": "Hepatotoxicity in mouse assessed as effect on globulin level at 1 to 50 mg/kg, ip dosed daily for 1 month", "assay_type": "toxicity, organism-based", "conditions": "in vivo", "outline": "as §3"}, "[22]": {"experiment": "AUC (0 to t) in rat at 10 mg/kg, iv", "assay_type": "ADME, organism-based", "conditions": "in vivo"}, "Mus musculus [23]": {"system": "Mus musculus", "experiment": "Anti-inflammatory activity in poly(I:C)-induced airway inflammation C57BL/6 mouse model assessed as reduction in total cells in bronchoalveolar lavage fluid at 10 mg/kg, ip administered 1 day prior to poly(I:C) stimulation and redosed on day 2 followed by poly(I:C) stimulation by trypan blue staining-based hemocytometric analysis", "assay_type": "functional, organism-based"}, "Cavia porcellus": {"species": "Cavia porcellus", "experiment": "Binding affinity to guinea pig Sodium channel site 2 at 10 uM by antagonist radioligand assay relative to control", "parameters": "scale not given: the % may be the effect or the level left"}, "[24]": {"target": "Glucocorticoid receptor (Homo sapiens) (UniProt P04150)", "sequence (P04150 whole entry)": "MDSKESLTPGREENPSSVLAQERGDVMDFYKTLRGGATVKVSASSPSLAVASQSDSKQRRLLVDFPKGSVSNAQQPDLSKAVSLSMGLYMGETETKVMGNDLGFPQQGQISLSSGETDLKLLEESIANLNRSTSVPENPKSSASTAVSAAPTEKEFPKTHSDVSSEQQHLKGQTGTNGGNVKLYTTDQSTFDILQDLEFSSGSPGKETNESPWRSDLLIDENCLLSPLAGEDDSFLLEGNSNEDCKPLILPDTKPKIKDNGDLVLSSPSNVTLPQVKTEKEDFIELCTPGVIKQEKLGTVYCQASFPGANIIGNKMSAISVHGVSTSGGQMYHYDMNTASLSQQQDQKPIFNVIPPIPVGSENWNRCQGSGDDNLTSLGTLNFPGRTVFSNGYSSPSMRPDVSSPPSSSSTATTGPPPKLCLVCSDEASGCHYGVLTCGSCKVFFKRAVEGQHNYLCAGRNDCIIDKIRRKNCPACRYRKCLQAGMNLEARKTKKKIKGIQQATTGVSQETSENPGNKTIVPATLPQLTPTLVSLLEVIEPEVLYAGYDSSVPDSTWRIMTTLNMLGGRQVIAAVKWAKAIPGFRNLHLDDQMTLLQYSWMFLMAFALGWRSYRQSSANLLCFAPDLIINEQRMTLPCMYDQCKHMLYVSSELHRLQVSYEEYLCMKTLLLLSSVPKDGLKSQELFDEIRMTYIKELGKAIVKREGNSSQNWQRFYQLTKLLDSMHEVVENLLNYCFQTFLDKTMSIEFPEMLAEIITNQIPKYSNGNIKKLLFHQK", "experiment": "Displacement of [3H]dexamethasone from human GR at 10 uM after 360 mins by scintillation counting analysis relative to control"}, "Mus musculus [25]": {"system": "Mus musculus", "experiment": "Toxicity in mouse assessed as effect on WBC levels at 1 to 50 mg/kg, ip dosed daily for 1 month", "assay_type": "organism-based", "conditions": "in vivo"}, "[26]": {"target": "Beta-1 adrenergic receptor (Homo sapiens) (UniProt P08588)", "experiment": "Displacement of [3H](-)CGP 12177 from human beta1 adrenoceptor at 10 uM after 60 mins by scintillation counting analysis relative to control"}, "Mus musculus [27]": {"system": "Mus musculus", "experiment": "Anti-inflammatory activity in poly(I:C)-induced airway inflammation C57BL/6 mouse model assessed as reduction in mIL6 expression in lung at 10 mg/kg, ip administered 1 day prior to poly(I:C) stimulation and redosed on day 2 followed by poly(I:C) stimulation", "assay_type": "functional, organism-based", "outline": "as §2"}, "[28]": {"target": "Cannabinoid receptor 2 (Homo sapiens) (UniProt P34972)", "sequence (P34972 whole entry)": "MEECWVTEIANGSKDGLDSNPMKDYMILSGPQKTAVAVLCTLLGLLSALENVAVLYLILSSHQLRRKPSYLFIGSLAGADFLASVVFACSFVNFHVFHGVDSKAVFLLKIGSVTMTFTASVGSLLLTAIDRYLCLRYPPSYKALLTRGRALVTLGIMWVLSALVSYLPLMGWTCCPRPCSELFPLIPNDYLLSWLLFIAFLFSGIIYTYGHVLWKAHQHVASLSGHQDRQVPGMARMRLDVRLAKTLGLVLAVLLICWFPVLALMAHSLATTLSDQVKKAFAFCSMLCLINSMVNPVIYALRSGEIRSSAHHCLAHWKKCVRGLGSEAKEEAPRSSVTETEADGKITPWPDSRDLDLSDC", "experiment": "Displacement of [3H]WIN 55212-2 from human recombinant CB2 receptor at 10 uM after 120 mins by scintillation counting analysis relative to control"}, "[29]": {"target": "B2 bradykinin receptor (Homo sapiens) (UniProt P30411)", "experiment": "Displacement of [3H]bradykinin from human recombinant B2 receptor at 10 uM after 60 mins by scintillation counting analysis relative to control"}, "[30]": {"target": "Alpha-2A adrenergic receptor (Homo sapiens) (UniProt P08913)", "sequence (P08913 whole entry)": "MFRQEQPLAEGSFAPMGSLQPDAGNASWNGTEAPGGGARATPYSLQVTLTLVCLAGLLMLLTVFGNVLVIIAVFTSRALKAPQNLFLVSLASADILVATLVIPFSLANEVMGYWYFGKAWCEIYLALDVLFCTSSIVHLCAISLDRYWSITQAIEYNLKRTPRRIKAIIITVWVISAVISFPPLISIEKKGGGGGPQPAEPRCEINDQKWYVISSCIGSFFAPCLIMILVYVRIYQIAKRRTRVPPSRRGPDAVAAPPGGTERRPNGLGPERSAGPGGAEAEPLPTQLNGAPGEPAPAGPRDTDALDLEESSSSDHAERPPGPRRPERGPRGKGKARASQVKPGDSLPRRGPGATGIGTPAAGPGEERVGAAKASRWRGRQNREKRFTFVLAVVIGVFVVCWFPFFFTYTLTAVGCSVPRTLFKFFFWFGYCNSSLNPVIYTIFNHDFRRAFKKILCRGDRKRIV", "experiment": "Binding affinity to adrenergic alpha2A receptor (unknown origin) at 10 uM by agonist radioligand assay relative to control"}},
  "note": "The source made the active and inactive calls. The rule behind the calls is not given here.",
  "data": [
    {"smiles": "Cc1cc(/N=N/c2ccc(S(=O)(=O)NC3CCCC3)cc2)c(N)cc1O", "values": [
      {"measurement": "Activity", "setting": "[1]", "result": -14.2, "unit": "%"},
      {"measurement": "Activity", "setting": "Rattus norvegicus", "result": 8.5, "unit": "%"},
      {"measurement": "Activity", "setting": "[2]", "result": -2.9, "unit": "%"},
      {"measurement": "Activity", "setting": "Mus musculus [3]", "result": "Active"},
      {"measurement": "Activity", "setting": "[4]", "result": 38.1, "unit": "%"},
      {"measurement": "Activity", "setting": "[5]", "result": 4.8, "unit": "%"},
      {"measurement": "Activity", "setting": "Mus musculus [6]", "result": "Non-Toxic"},
      {"measurement": "Activity", "setting": "[7]", "result": 11.7, "unit": "%"},
      {"measurement": "inhibition at 2 h, 10 µM", "setting": "[8]", "result": 49.8, "unit": "%"},
      {"measurement": "Activity", "setting": "Mus musculus [9]", "result": "Non-Toxic"},
      {"measurement": "Activity", "setting": "Mus musculus [10]", "result": "Non-Toxic"},
      {"measurement": "half-life", "setting": "[11]", "result": 49.8, "unit": "min"},
      {"measurement": "Activity", "setting": "Mus musculus [12]", "result": "Non-Toxic"},
      {"measurement": "inhibition at […], 10 µM", "setting": "[13]", "result": 42, "unit": "%"},
      {"measurement": "Activity", "setting": "[14]", "result": 46, "unit": "%"},
      {"measurement": "inhibition at 1 h, 10 µM", "setting": "hERG (KCNH2)", "result": 23.6, "unit": "%"},
      {"measurement": "Activity", "setting": "[15]", "result": -10.1, "unit": "%"},
      {"measurement": "clearance", "setting": "[16]", "result": 14.7, "unit": "mL/min/kg"},
      {"measurement": "Activity", "setting": "[17]", "result": -26.2, "unit": "%"},
      {"measurement": "Activity", "setting": "Mus musculus [18]", "result": "Non-Toxic"},
      {"measurement": "AUC(0-t)", "setting": "[19]", "result": 104, "unit": "ng·h/mL"},
      {"measurement": "Activity", "setting": "[20]", "result": -9.6, "unit": "%"},
      {"measurement": "Activity", "setting": "Mus musculus [21]", "result": "Non-Toxic"},
      {"measurement": "AUC(0-t)", "setting": "[22]", "result": 11400, "unit": "ng·h/mL"},
      {"measurement": "Activity", "setting": "Mus musculus [23]", "result": "Active"},
      {"measurement": "Activity", "setting": "Cavia porcellus", "result": 27.7, "unit": "%"},
      {"measurement": "Activity", "setting": "[24]", "result": 15, "unit": "%"},
      {"measurement": "Activity", "setting": "Mus musculus [25]", "result": "Non-Toxic"},
      {"measurement": "Activity", "setting": "[26]", "result": 7.4, "unit": "%"},
      {"measurement": "Activity", "setting": "Mus musculus [27]", "result": "Active"},
      {"measurement": "Activity", "setting": "[28]", "result": 59.3, "unit": "%"},
      {"measurement": "Activity", "setting": "[29]", "result": -2.4, "unit": "%"},
      {"measurement": "Activity", "setting": "[30]", "result": 3, "unit": "%"}
    ]}
  ]
}
